In ChEMBL document CHEMBL4257556, “Novel 1,3,4-thiadiazole-chalcone hybrids containing catechol moiety: synthesis, antioxidant activity, cytotoxicity and DNA interaction studies” (Medchemcomm, 2018):
Active and inactive are the calls of the source. The rule behind the calls is not given here.

What was measured:
HeLa [1] = assay: Upregulation of MMP9 gene expression in human HeLa cells at 10 uM after 24 hrs by RT-qPCR method; format: functional, cell-based
DNA [2] = assay: Reversal of Fe2+-induced Escherichia coli pUC19 DNA cleavage at 1:2 compound to Fe2+ mole ratio after 90 mins by agarose gel electrophoresis method; format: functional
Summary of the method: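 Compound (4 μL of 2 mM) preincubated with FeSO4 (1 or 2 μL of 8 mM; compound:Fe 1:1 or 1:2) in bicarbonate buffer 60 min at 37 °C, then pUC19 added for another 90 min; products resolved on 1% agarose gel, ethidium bromide stained.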

Calf thymus DNA [3] = assay: Binding affinity to calf thymus DNA assessed as hyperchromism at 40 uM after 90 mins by UV/visible spectrophotometric analysis; format: nucleic-acid assay; conditions: Bos taurus
Summary of the method: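 CT-DNA stock in 10 mM Tris-HCl pH 7.9 (A260/A280 1.89–2.01; concentration from ε260 6600 M–1 cm–1). Compound (10, 20 or 40 μM) plus CT-DNA (95 μM) in 40 mM bicarbonate pH 8.4, 37 °C 90 min; spectra 200–800 nm. Hyper/hypochromism at 259 nm from bound versus summed free compound and DNA extinction; triplicate.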

MRC5 [4] = assay: Cytotoxicity against human MRC5 cells assessed as decrease in cell survival after 72 hrs by MTT assay; format: cell-based; conditions: MRC5, 72 h
Summary of the method: (§1)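 HeLa (2000/well), A549 and MRC-5 (5000/well) seeded 20 h before treatment; HL-60 (7000/well) 2 h before. Five concentrations (6.25–100 μM or 3.125–50 μM) from 5 mM DMSO stocks, final DMSO ≤1%, 72 h; survival by MTT. Cisplatin positive control; three independent experiments in triplicate.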

HeLa [5] = assay: Cell cycle arrest in human HeLa cells assessed as accumulation at G2/M phase at 2 times IC50 after 24 hrs by propidium iodide staining-based flow cytometric method; format: functional
Summary of the method: (§2)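 HeLa cells treated 24 h at IC50 or 2×IC50 (from 72 h assay), fixed in 70% ethanol, stored at –20 °C ≥1 week, RNase A 30 min 37 °C, propidium iodide stained; flow cytometry, 10 000 gated events. Mean ± SD of three independent experiments; one-way ANOVA with Dunnett's post-test, p < 0.05.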

HeLa [6] = assay: Cell cycle arrest in human HeLa cells assessed as accumulation at sub-G1 phase at 2 times IC50 after 24 hrs in presence of caspase-9 inhibitor Z-LEHD-FMK by propidium iodide-staining based flow cytometric method; format: functional
Summary of the method: (§3)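 HeLa cells pretreated 2 h with 40 μM peptide caspase inhibitor (Z-DEVD-FMK caspase-3, Z-IETD-FMK caspase-8 or Z-LEHD-FMK caspase-9), then exposed to 2×IC50 compound; subG1 fraction by propidium iodide flow cytometry, compared with samples lacking inhibitor.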

Calf thymus DNA [7] = assay: Displacement of Hoechst 33258 from calf thymus DNA assessed as fluorescence intensity of compound-DNA complex at 22 uM by fluorescence spectrophotometric analysis relative to control; format: nucleic-acid assay; conditions: Bos taurus
Summary of the method: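 CT-DNA 100 μM (per phosphate) in 40 mM bicarbonate pH 8.4 pretreated 20 min with Hoechst 33258 (28 μM final), then compound added stepwise. Excitation 350 nm, emission 390–550 nm, read at 444 nm, 10 nm slits; H–DNA as control. Quenching constant K by Stern–Volmer, I0/I versus r = [compound]/[DNA]; triplicate.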

HeLa [8] = assay: Cytotoxicity against human HeLa cells assessed as decrease in cell survival after 72 hrs by MTT assay; format: functional, cell-based; summary of the method: as §1
HeLa [9] = assay: Cell cycle arrest in human HeLa cells assessed as accumulation at G2/M phase at IC50 after 24 hrs by propidium iodide staining-based flow cytometric method; format: functional; summary of the method: as §2
HeLa [10] = assay: Prooxidant activity in human HeLa cells assessed as increase in H2O2-induced reactive oxygen species at 10 uM preincubated for 24 hrs followed by H2O2 addition and measured after 30 mins by dichlorofluorescein dye-based flow cytometric method; format: functional, cell-based
Summary of the method: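 HeLa cells pretreated 24 h with 10 μM compound, washed, loaded with 30 μM DCFH-DA in PBS 45 min at 37 °C. One portion read directly (endogenous ROS); other portion exposed to 10 mM H2O2 30 min at 37 °C. DCF green fluorescence by flow cytometry, 20 000 events per sample; mean ± SD of two independent experiments.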

HeLa [11] = assay: Cell cycle arrest in human HeLa cells assessed as accumulation at sub-G1 phase at 2 times IC50 after 24 hrs in presence of caspase-3 inhibitor Z-DEVD-FMK by propidium iodide-staining based flow cytometric method; format: functional; summary of the method: as §3
HeLa [12] = assay: Cell cycle arrest in human HeLa cells assessed as accumulation at sub-G1 phase at 2 times IC50 after 24 hrs in presence of caspase-8 inhibitor Z-IETD-FMK by propidium iodide-staining based flow cytometric method; format: functional; summary of the method: as §3
MRC5 [13] = assay: Induction of DNA damage in human MRC5 cells assessed as formation of DNA breaks at 25 uM after 24 hrs by comet assay relative to control; format: functional
Summary of the method: (§4)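 MRC-5 cells exposed 24 h to 3.125–25 μM compound; DNA damage scored as % tail DNA (tail intensity) by comet assay. PBS negative control; H2O2 50 μM 5 min in-gel positive control. Triplicate, repeated twice; mean ± SD.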

HeLa [14] = assay: Downregulation of MMP2 gene expression in human HeLa cells at 10 uM after 24 hrs by RT-qPCR method; format: functional, cell-based
MRC5 [15] = assay: Induction of DNA damage in human MRC5 cells assessed as formation of DNA breaks after 24 hrs by comet assay; format: functional, cell-based; summary of the method: as §4
HeLa [16] = assay: Cell cycle arrest in human HeLa cells assessed as decrease in cell levels at G1 phase at 2 times IC50 after 24 hrs by propidium iodide staining-based flow cytometric method; format: functional; summary of the method: as §2
[17] = Antioxidant activity assessed as DPPH free radical scavenging activity after 30 mins; format: functional
Summary of the method: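 DPPH (0.05 mM in methanol) mixed with equal volume of compound (DMSO solution diluted in methanol), kept in dark at room temperature 30 min; absorbance at 517 nm, methanol control, ascorbic acid positive control. IC50 = concentration giving 50% of maximum scavenging; mean ± SD of independent triplicate experiments.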

DNA [18] = assay: Induction of Escherichia coli pUC19 DNA cleavage after 90 mins by agarose gel electrophoresis method; format: nucleic-acid assay
Summary of the method: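 Plasmid pUC19 (from E. coli XL1 blue; 460 ng, 12 nM) incubated with compound (0.05–0.4 mM; from 2 mM DMSO stock) in 20 μL 40 mM bicarbonate pH 8.4 at 37 °C for 90 min; 1% agarose gel in TAE at 80 V, ethidium bromide staining, UV at 312 nm; supercoiled/nicked/linear forms scored.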

HL-60 = assay: Cytotoxicity against human HL60 cells assessed as decrease in cell survival after 72 hrs by MTT assay; format: functional, cell-based; conditions: HL-60, 72 h; summary of the method: as §1
HeLa [19] = assay: Downregulation of miR-155 expression in human HeLa cells at 10 uM after 24 hrs by RT-qPCR method; format: functional, cell-based
HeLa [20] = assay: Downregulation of TIMP3 gene expression in human HeLa cells at 10 uM after 24 hrs by RT-qPCR method; format: functional, cell-based

- Activity (Calf thymus DNA [3]): -4.9%
- Activity (Calf thymus DNA [7]): 60%
- IC50 [17]: 17.2 µM
- Activity (DNA [18]): inactive
SMILES: Cc1cccc(C(=O)/C=C/c2ccc(C(=O)Nc3nnc(-c4ccc(O)c(O)c4)s3)cc2)c1
- Activity (HeLa [1]): Active
- Activity (DNA [2]): Active
- IC50 (MRC5 [4]): 34.2 µM
- Activity (HeLa [5]): Active
- Activity (HeLa [6]): inactive
- IC50 (HeLa [8]): 9.63 µM
- Activity (HeLa [9]): Active
- Activity (HeLa [10]): inactive
- Activity (HeLa [11]): inactive
- Activity (HeLa [12]): inactive
- Activity (MRC5 [13]): 38%
- Activity (HeLa [14]): Active
- Activity (MRC5 [15]): Dose-dependent effect
- Activity (HeLa [16]): Active
- IC50 (HL-60): 8.39 µM
- Activity (HeLa [19]): inactive
- Activity (HeLa [20]): Active
